Active and inactive are the calls of the source. The calls are words filed in the database; no cut-off is given here.
Key:
Mus musculus [1] = experiment: Analgesic activity against acetic acid induced writhing test in mouse after peroral administration at 25 mg/kg; IA=Inactive; assay type: functional, organism-based; set-up: dose 25 mg/kg
Method in brief: (§1)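 Female mice (20–22 g), groups of 10, fasted 7 h; drug given orally 30 min before intraperitoneal injection of 0.2 mL 1% aqueous acetic acid. Stretching/writhing movements counted from minute 5 to 20 after irritant.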

Mus musculus [2] = experiment: Analgesic activity against acetic acid induced writhing test in mouse administered po at 50 mg/kg; IA=Inactive; assay type: functional, organism-based; set-up: dose 50 mg/kg; method in brief: as §1
Mus musculus [3] = experiment: Analgesic activity against acetic acid induced writhing test in mouse after peroral administration; assay type: functional
Mus musculus [4] = experiment: Analgesic activity against acetic acid induced writhing test in mouse after peroral administration, treatment 6 hr before testing; assay type: functional; details: po
Method in brief: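 Groups of 10 female mice (20–22 g), fasted 7 h, dosed orally 6 h before ip injection of 0.2 mL 1% aqueous acetic acid. Stretching and writhing movements counted from minute 5 to 20 after irritant. ED50 evaluated graphically or by computerized least-squares curve fitting.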

Rattus norvegicus [5] = experiment: Ulcerogenic effect after oral administration (gastric ulcer); assay type: functional
Method in brief: (§2)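 Groups of eight female rats (120–150 g), fasted 24 h, dosed orally; killed 7 h later and stomachs scored. Ulceration index = (mean ulcer degree × rats with ulcers / number of rats) × 100, ulcers being scores above 0.5. ED100 (index 100, max 300) read graphically.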

Rattus norvegicus [6] = experiment: Ulcerogenic effect after oral administration (intestinal ulcer); assay type: functional
Method in brief: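 Nonfasted male rats (150–180 g) killed 24 h after oral dosing, and intestinal ulcers scored. Ulceration index = (mean degree × rats with ulcers / rats) × 100. ED100 (index 100) determined graphically.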

Rattus norvegicus [7] = species on record: Rattus norvegicus; experiment: Antiarthritis activity against adjuvant-induced arthritis in rats; assay type: functional
Method in brief: (§3)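 Groups of five male Lewis rats, 40–50 days old, given intraplantar injection in right hind paw of 0.6 mg Mycobacterium butyricum in 0.1 mL Bayol 55. Drug given in food from adjuvant day to day 17. Injected and noninjected hind paw volumes measured day 17 against normal controls. ED50 by least-squares curve fitting or Litchfield–Wilcoxon probit.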

Rattus norvegicus [8] = experiment: Anti-arthritis activity against adjuvant-induced arthritis in rats after peroral administration; assay type: functional; method in brief: as §3
Rattus norvegicus [9] = experiment: Antiinflammatory activity against carrageenan-induced foot edema in rat after peroral administration; assay type: functional; details: po
Method in brief: (§4)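 Groups of eight male Sprague-Dawley rats (150–180 g) dosed orally at the time of subplantar injection of 0.5 mg carrageenin. Paw volume difference measured before and 5 h after injection. Expressed as ED40, estimated graphically or by Litchfield–Wilcoxon probit analysis.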

[10] = target: T1, Polyunsaturated fatty acid 5-lipoxygenase (Rattus norvegicus, UniProt P12527); experiment: Inhibition of 5-lipoxygenase from rat peritoneal neutrophils in vitro
T1 sequence (P12527 whole entry): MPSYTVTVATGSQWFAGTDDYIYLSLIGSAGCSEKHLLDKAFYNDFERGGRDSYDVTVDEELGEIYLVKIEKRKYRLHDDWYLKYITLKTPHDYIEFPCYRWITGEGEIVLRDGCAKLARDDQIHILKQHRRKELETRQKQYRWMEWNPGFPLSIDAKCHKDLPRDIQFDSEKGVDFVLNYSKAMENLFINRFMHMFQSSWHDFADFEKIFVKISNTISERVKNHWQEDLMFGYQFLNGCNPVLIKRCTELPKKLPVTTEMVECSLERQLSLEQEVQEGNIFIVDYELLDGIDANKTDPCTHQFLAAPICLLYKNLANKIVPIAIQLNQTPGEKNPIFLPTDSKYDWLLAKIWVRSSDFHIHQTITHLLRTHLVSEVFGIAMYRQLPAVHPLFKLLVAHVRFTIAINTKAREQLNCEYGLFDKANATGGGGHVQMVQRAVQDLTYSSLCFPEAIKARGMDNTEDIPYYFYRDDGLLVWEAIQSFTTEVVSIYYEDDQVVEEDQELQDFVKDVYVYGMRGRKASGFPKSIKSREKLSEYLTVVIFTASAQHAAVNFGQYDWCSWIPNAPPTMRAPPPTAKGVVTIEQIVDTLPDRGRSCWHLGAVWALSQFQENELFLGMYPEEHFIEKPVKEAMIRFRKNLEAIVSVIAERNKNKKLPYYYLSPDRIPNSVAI

Cyclooxygenase = target: T2, Cyclooxygenase (Bos taurus, UniProt O62664+O62698); experiment: Inhibition of bovine Prostaglandin G/H synthase in seminal vesicle microsomes in vitro
T2 sequence (O62664 whole entry): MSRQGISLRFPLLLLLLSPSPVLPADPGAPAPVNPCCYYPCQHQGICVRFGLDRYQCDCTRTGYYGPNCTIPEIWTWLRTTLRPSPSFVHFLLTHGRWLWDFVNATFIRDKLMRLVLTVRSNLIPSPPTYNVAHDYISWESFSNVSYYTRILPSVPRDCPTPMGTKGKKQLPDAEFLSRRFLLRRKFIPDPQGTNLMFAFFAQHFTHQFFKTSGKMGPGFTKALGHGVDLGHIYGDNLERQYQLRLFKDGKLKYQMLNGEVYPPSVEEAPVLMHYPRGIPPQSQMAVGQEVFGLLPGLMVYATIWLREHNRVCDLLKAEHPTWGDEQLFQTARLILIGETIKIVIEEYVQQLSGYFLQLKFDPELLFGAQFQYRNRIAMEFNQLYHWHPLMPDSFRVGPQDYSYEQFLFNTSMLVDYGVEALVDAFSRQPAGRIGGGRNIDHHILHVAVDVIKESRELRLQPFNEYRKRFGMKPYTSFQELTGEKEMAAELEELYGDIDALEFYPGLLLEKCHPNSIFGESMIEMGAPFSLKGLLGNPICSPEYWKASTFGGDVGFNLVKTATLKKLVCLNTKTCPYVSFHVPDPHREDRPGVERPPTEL
T2 sequence (O62698 whole entry): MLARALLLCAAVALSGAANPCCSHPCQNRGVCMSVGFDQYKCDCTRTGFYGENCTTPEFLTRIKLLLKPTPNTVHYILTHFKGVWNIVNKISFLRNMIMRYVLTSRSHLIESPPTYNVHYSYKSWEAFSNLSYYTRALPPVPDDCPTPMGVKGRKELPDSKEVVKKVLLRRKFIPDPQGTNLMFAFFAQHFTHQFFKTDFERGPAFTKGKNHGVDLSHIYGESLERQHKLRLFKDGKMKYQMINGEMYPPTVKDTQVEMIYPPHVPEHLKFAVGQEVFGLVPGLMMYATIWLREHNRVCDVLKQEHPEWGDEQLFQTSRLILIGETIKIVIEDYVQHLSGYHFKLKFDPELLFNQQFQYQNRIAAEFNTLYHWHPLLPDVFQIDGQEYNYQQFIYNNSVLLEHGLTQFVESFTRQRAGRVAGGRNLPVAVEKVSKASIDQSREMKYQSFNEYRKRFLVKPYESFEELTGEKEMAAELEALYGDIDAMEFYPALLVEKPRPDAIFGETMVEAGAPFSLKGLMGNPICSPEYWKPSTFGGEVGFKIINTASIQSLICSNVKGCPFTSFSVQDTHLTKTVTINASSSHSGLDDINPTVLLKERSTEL

Rattus norvegicus [11] = experiment: Antiarthritis activity against adjuvant-induced arthritis in rats after peroral administration at 15 mg/kg; IA=Inactive; assay type: functional, organism-based; set-up: dose 15 mg/kg; method in brief: as §3
Mus musculus [12] = experiment: Analgesic activity against acetic acid induced writhing test in mouse after peroral administration; range is (3.2-7.9); assay type: functional; details: po
Rattus norvegicus [13] = experiment: Ulcerogenic effect against intestinal ulcer in rats after oral administration of 500 mg/kg; IA=Inactive; assay type: functional, organism-based; set-up: dose 500 mg/kg
Method in brief: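 Nonfasted male rats (150–180 g) killed 24 h after oral dosing; intestinal ulcers scored and ulceration index computed from mean ulcer degree times fraction of rats with ulcers ×100; ED100 (index 100) determined graphically.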

Rattus norvegicus [14] = experiment: (§5) Ulcerogenic effect against gastric ulcer in rat after oral administration; assay type: functional, Stomach; method in brief: as §2
Rattus norvegicus [15] = experiment: Antiinflammatory activity against carrageenan-induced foot edema in rat after peroral administration calculated from 4 doses; assay type: functional; details: po; method in brief: as §4
Rattus norvegicus [16] = experiment: Antiinflammatory activity against carrageenan-induced foot edema in rat; assay type: functional; method in brief: as §4
Mus musculus [17] = experiment: Analgesic activity against acetic acid induced writhing test in mouse administered peroral dose of 25 mg/kg; IA=Inactive; assay type: functional, organism-based; set-up: dose 25 mg/kg; method in brief: as §1
Rattus norvegicus [18] = experiment: Antiinflammatory activity against carrageenan-induced foot edema in rat after oral administration of 25 mg/kg; IA=Inactive; assay type: functional, organism-based; set-up: dose 25 mg/kg
Mus musculus [19] = experiment: Analgesic activity against acetic acid induced writhing test in mouse after peroral administration at 100 mg/kg; IA=Inactive; assay type: functional, organism-based; set-up: dose 100 mg/kg; method in brief: as §1
Rattus norvegicus [20] = experiment: as §5; assay type: functional; details: Stomach; method in brief: as §2
Rattus norvegicus [21] = experiment: Antiinflammatory activity against carrageenan-induced foot edema in rat after peroral administration calculated from at least four doses
[22] = Mus musculus, po, read-out: ED50
[23] = Rattus norvegicus, po, read-out: ED50

## CC(Cl)(Cl)c1nc2c(C(F)(F)F)cccc2c(O)c1C(=O)Nc1nccs1
Mus musculus [1]
  ED50: inactive

## Cc1cc(NC(=O)c2cnc3c(C(F)(F)F)cccc3c2O)no1
Mus musculus [2]
  ED50: inactive

## CCC(=O)OC(CC)c1nc2c(C(F)(F)F)cccc2c(O)c1C(=O)Nc1nccs1 (stereo in doubt; 102)
Mus musculus [3]
  ED50: 50 mg/kg
Mus musculus [4]
  ED50: 4.6 mg/kg
Rattus norvegicus [5]
  ED100: >300 mg/kg
Rattus norvegicus [6]
  ED100: >250 mg/kg
Rattus norvegicus [7]
  ED50: 0.7 mg/kg
Rattus norvegicus [8]
  ED50: 0.7 mg/kg
Rattus norvegicus [9]
  ED40: 4 mg/kg
[10]
  IC50: 3000 nM
Cyclooxygenase
  IC50: 2100 nM

## C[C@@H](N)c1nc2c(C(F)(F)F)cccc2c(O)c1C(=O)Nc1nccs1
Mus musculus [3]; [22]
  ED50: > 100 mg/kg
Rattus norvegicus [11]
  ED50: inactive

## O=C(Nc1nccs1)c1cnc2c(C(F)(F)F)cccc2c1O
Mus musculus [3]; [22]
  ED50: 5 mg/kg
Mus musculus [12]
  ED50: 5 mg/kg
Rattus norvegicus [13]
  ED100: inactive
Rattus norvegicus [14]
  ED100: >500 mg/kg
Rattus norvegicus [15]
  ED40: > 100 mg/kg
[10]
  IC50: 35000 nM
Cyclooxygenase
  IC50: 2800 nM

## CCC(=O)N[C@@H](CC)c1nc2c(C(F)(F)F)cccc2c(O)c1C(=O)Nc1nccs1
Mus musculus [3]; [22]
  ED50: 20 mg/kg
Mus musculus [4]
  ED50: 4 mg/kg
Rattus norvegicus [5]
  ED100: >300 mg/kg
Rattus norvegicus [6]
  ED100: >100 mg/kg
Rattus norvegicus [7]
  ED50: 3.5 mg/kg
Rattus norvegicus [8]; [23]
  ED50: 3 mg/kg
Rattus norvegicus [16]
  ED40: > 100 mg/kg
[10]
  IC50: 2000 nM
Cyclooxygenase
  IC50: 400 nM

## Cc1cnc(NC(=O)c2cnc3c(C(F)(F)F)cccc3c2O)s1
Mus musculus [2]
  ED50: inactive

## C=Cc1nc2c(C(F)(F)F)cccc2c(O)c1C(=O)Nc1nccs1
Mus musculus [17]
  ED50: inactive
Rattus norvegicus [18]
  ED50: inactive

## CCCCCCCCCCCC(=O)OC(CC)c1nc2c(C(F)(F)F)cccc2c(O)c1C(=O)Nc1nccs1 (stereo unspecified)
Mus musculus [19]
  ED50: inactive
Rattus norvegicus [8]; [23]
  ED50: > 5 mg/kg

## O=C(Nc1nccs1)c1c(C(F)(F)F)nc2c(C(F)(F)F)cccc2c1O
Mus musculus [3]
  ED50: 0.5 mg/kg
Mus musculus [3]; [22]
  ED50: 0.5 mg/kg
Rattus norvegicus [8]; [23]
  ED50: 3.8 mg/kg
Rattus norvegicus [20]
  ED100: 15 mg/kg
[10]
  IC50: 3000 nM
Cyclooxygenase
  IC50: 400 nM
Rattus norvegicus [21]
  ED40: 3.5 mg/kg

From ChEMBL document CHEMBL1124161, “4-Hydroxy-3-quinolinecarboxamides with antiarthritic and analgesic activities” (J Med Chem, 1988)
